This is an account of results in ChEMBL document CHEMBL1649091, “Flavonoids with an oligopolysulfated moiety: a new class of anticoagulant agents” (J Med Chem, 2011).

The source made the active and inactive calls. No cut-off for these calls is given here.

Assay [1] concerns Plasma. Nature of the assay: Anticoagulant activity in human plasma assessed as increase in prothrombin time at 5 x 10^-3M relative to control. The assay is classed as functional. The essentials: (§1)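 Citrated pooled normal human plasma, 1:1 with compound in water (water control), held 2 min at 37 °C before coagulometer reading. APTT: reagent, 6 min at 37 °C, then 25 mmol/L CaCl2. PT: prewarmed reagent. TT: prewarmed 100 U/mL thrombin. Ratio is clotting time with compound over time with water. Duplicates repeated on three days (n = 6).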

Assay [2] deals with Plasma. Nature of the assay: Anticoagulant activity in human plasma assessed as increase in thrombin time at 5 x 10^-3M relative to control. The assay is classed as functional, cell-free. The essentials:
as §1

Assay [3] deals with Plasma. Nature of the assay: Anticoagulant activity in human plasma assessed as increase in activated partial prothrombin time at 5 x 10^-3M relative to control. It is filed as functional. The essentials:
as §1

The test system of assay [4] is Plasma. Nature of the assay: Anticoagulant activity in human plasma assessed as increase in thrombin time at 0.5 x 10^-3M relative to control. The assay is classed as functional, cell-free. The method in brief:
as §1

The target in assay [5] is T1, Coagulation factor X/antithrombin III (Homo sapiens) (UniProt P01008+P00742). Nature of the assay: Inhibition of human antithrombin 3/factor 10a assessed as 125 x 10^-6M CBS31.39 substrate hydrolysis at 1 x 10^-3M. The assay is classed as protein-complex assay.
A short description of assay [6]: Antiplatelet activity against collagen EPI-induced human platelet aggregation assessed as closure time at 6.25 x 10^-4M. The assay is classed as functional. The method in brief:
(§2)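 Compound solution added to citrated human whole blood (125 µL into 1875 µL) to the final concentration stated, then run on a PFA-100 in collagen/ADP and collagen/epinephrine cartridges. Closure time is the time until platelets occlude the membrane aperture, in seconds. Mean ± SEM of three independent experiments.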

Assay [7] addresses Prothrombin (Homo sapiens) (UniProt P00734). Description: Inhibition of human thrombin. The essentials:
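Direct thrombin assay without ATIII: compound in water in 50 mM Tris/HCl pH 8.3, 227 mM NaCl, 0.1% BSA, 10 min at 37 °C. Human thrombin (0.06 U/mL final) added for 10 min, then Chromozym TH (178 × 10^-6 M). Read at 405 nm every 12 s for 20 min. Percent inhibition from initial slope against water control. Duplicates on ≥3 days.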

The subject of assay [8] is Blood. Description: Anticoagulant activity in human whole blood assessed as clotting time at 6.25 x 10^-4M by thromboelastography in presence of extrinsic activators. It is filed as functional. The method in brief:
(§3)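 Citrated whole blood from healthy donors (1:9 citrate), run within 5 h on a ROTEM analyzer. Compound in saline diluted 1:16 into blood to the final concentration stated; saline control. Intrinsic (InTEM) or extrinsic (ExTEM) activator added. Clot monitored at 37 °C in an oscillating cup-and-pin system for up to 60 min, giving R, K, angle and MA.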

For assay [9], the system named is Blood. Nature of the assay: Anticoagulant activity in human whole blood assessed as maximum amplitude at 6.25 x 10^-4M by thromboelastography in presence of intrinsic activators. The assay is classed as functional. The essentials:
as §3

Assay [10] can be described thus: Anticoagulant activity in human plasma assessed as concentration required to double prothrombin time. It is filed as functional. The essentials: (§4)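 Citrated pooled normal human plasma mixed 1:1 with compound in water (final 5 × 10-3 to 0.05 × 10^-3 M) and held 2 min at 37 °C. APTT: reagent added, 6 min at 37 °C, then 25 mmol/L CaCl2. PT: prewarmed PT reagent. TT: prewarmed thrombin (100 U/mL). Clotting read on a coagulometer, duplicate, three days (n = 6). Doubling concentration taken from linear regression of each concentration-response curve.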

The target of assay [11] is Coagulation factor X (Homo sapiens) (UniProt P00742). Nature of the assay: Inhibition of human factor 10a assessed as 125 x 10^-6M chromogenic TH substrate hydrolysis at 2 x 10^-3M. The essentials: (§5)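 Direct FXa test, with buffer in place of ATIII: compound in water in 50 mM Tris/HCl pH 8.3, 227 mM NaCl, 0.1% BSA, 10 min at 37 °C. Human FXa (0.5 U/mL final) added for 10 min, then CBS 31.39 (25 or 125 × 10^-6 M). Read at 405 nm every 12 s for 20 min. Percent inhibition from initial slope against water control, Michaelis-Menten fit.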

In assay [12] the target is T1, Coagulation factor X/antithrombin III (Homo sapiens). Description: Inhibition of human antithrombin 3/factor 10a assessed as 25 x 10^-6M CBS31.39 substrate hydrolysis at 2 x 10^-3M. The assay is classed as protein-complex assay.
The subject of assay [13] is Blood. Nature of the assay: Anticoagulant activity in human whole blood assessed as clotting formation time at 6.25 x 10^-4M by thromboelastography in presence of intrinsic activators. The assay is classed as functional. The method in brief: as §3
For assay [14], the target named is T1, Coagulation factor X/antithrombin III (Homo sapiens). Description: Inhibition of human antithrombin 3/factor 10a assessed as 25 x 10^-6M CBS31.39 substrate hydrolysis at 0.5 x 10^-3M. It is filed as protein-complex assay.
Assay [15] relates to Blood. Nature of the assay: Anticoagulant activity in human whole blood assessed as clotting formation time at 6.25 x 10^-4M by thromboelastography in presence of extrinsic activators. The assay is classed as functional. The essentials:
as §3

Assay [16] can be described thus: Anticoagulant activity in human plasma assessed as concentration required to double activated partial prothrombin time. It is filed as functional. The method in brief:
as §4

Assay [17] addresses T1, Coagulation factor X/antithrombin III (Homo sapiens). Description: Inhibition of human antithrombin 3/factor 10a assessed as 25 x 10^-6M CBS31.39 substrate hydrolysis at 1 x 10^-3M. It is filed as protein-complex assay.
Assay [18] deals with Blood. Description: Anticoagulant activity in human whole blood assessed as alpha angle at 6.25 x 10^-4M by thromboelastography in presence of extrinsic activators. It is filed as functional. The method in brief:
as §3

The target of assay [19] is T1, Coagulation factor X/antithrombin III (Homo sapiens). Description: Inhibition of human antithrombin 3/factor 10a assessed as 125 x 10^-6M CBS31.39 substrate hydrolysis at 0.5 x 10^-3M. It is filed as protein-complex assay.
For assay [20], the target named is Coagulation factor X (Homo sapiens) (UniProt P00742). Description: Inhibition of human factor 10a assessed as 125 x 10^-6M chromogenic TH substrate hydrolysis at 0.5 x 10^-3M. The essentials:
as §5

The next assay is filed under the species Homo sapiens. Description: (§6) Anticoagulant activity in human plasma assessed as concentration required to double thrombin time. It is filed as functional. The essentials: as §4
For assay [21], the target named is Coagulation factor X (Homo sapiens) (UniProt P00742). Description: Inhibition of human factor 10a assessed as 25 x 10^-6M chromogenic TH substrate hydrolysis at 1 x 10^-3M. The essentials: as §5
For assay [22] the target is unchanged. Description: Inhibition of human factor 10a assessed as 25 x 10^-6M chromogenic TH substrate hydrolysis at 2 x 10^-3M. The essentials: as §5
Assay [23] has as its system Blood. Nature of the assay: Anticoagulant activity in human whole blood assessed as clotting time at 6.25 x 10^-4M by thromboelastography in presence of intrinsic activators. It is filed as functional. The essentials:
as §3

Assay [24] addresses Coagulation factor X (Homo sapiens) (UniProt P00742). Nature of the assay: Inhibition of human factor 10a assessed as 25 x 10^-6M chromogenic TH substrate hydrolysis at 0.5 x 10^-3M. The method in brief: as §5
Assay [25] can be described thus: Antiplatelet activity against collagen ADP-induced human platelet aggregation assessed as closure time at 6.25 x 10^-4M. The assay is classed as functional. The method in brief: as §2
Assay [26] deals with T1, Coagulation factor X/antithrombin III (Homo sapiens). Description: Inhibition of human antithrombin 3/factor 10a assessed as 125 x 10^-6M CBS31.39 substrate hydrolysis at 2 x 10^-3M. It is filed as protein-complex assay.
Assay [27] relates to Blood. Description: Anticoagulant activity in human whole blood assessed as alpha angle at 6.25 x 10^-4M by thromboelastography in presence of intrinsic activators. The assay is classed as functional. The method in brief: as §3
The subject of assay [28] is Blood. Nature of the assay: Anticoagulant activity in human whole blood assessed as maximum amplitude at 6.25 x 10^-4M by thromboelastography in presence of extrinsic activators. It is filed as functional. The essentials: as §3
Assay [29] concerns the target Coagulation factor X (Homo sapiens) (UniProt P00742). Nature of the assay: Inhibition of human factor 10a assessed as 125 x 10^-6M chromogenic TH substrate hydrolysis at 1 x 10^-3M. The essentials: as §5
Assay [30] can be described thus: as §6. It is filed as functional. The essentials:
as §4

Chain of Coagulation factor X (Homo sapiens) (P00742 41-179 limits assumed): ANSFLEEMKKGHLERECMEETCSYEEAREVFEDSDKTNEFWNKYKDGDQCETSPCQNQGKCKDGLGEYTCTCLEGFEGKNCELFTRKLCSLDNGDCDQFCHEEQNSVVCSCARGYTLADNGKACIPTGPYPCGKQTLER
Chain of Coagulation factor X (Homo sapiens) (P00742 235-488 limits assumed): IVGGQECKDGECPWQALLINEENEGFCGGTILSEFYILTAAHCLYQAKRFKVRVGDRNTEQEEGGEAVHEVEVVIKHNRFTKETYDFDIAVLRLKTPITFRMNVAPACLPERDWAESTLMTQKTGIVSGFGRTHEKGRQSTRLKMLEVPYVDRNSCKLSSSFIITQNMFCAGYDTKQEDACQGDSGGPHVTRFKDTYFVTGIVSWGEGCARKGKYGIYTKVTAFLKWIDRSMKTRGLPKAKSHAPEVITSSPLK

`COc1ccc([C@@H]2CC(=O)c3c(O)cc(OS(=O)(=O)O)cc3O2)cc1OS(=O)(=O)O` [HESPERETIN 3',7-O-DISULFATE]: the “fold change (FC)” value came out at 1.2 in the assay on Plasma [1] and 1.1 in the assay with Plasma [3]. The result with Plasma [2] and in the assay with Plasma [4] was inactive.
Consider `COc1ccc([C@@H]2CC(=O)c3c(O)cc(O[C@@H]4O[C@H](CO[C@@H]5O[C@@H](C)[C@H](OS(=O)(=O)O)[C@@H](OS(=O)(=O)O)[C@H]5OS(=O)(=O)O)[C@@H](OS(=O)(=O)O)[C@H](OS(=O)(=O)O)[C@H]4OS(=O)(=O)O)cc3O2)cc1O`, for which the inhibition in [5] worked out at 46.2%; in assay [12] it was 49.6%; in assay [14] it was 30.5%; in assay [17] it was 40.2%; in assay [19] it was 39.7%; in [26], 58.1%. For the same molecule, the Time in assay [6] worked out at 167 s; with Blood [8] it was 59 s; with Blood [13], 214 s; with Blood [15] it was 116 s; with Blood [23] it was 300 s; in assay [25] it was 139 s. Besides, the inhibition result in assay [7], in assay [11], in assay [20], in assay [21], in assay [22] and in assay [24] was “inactive” each time. Also, the inhibition result in assay [29] is “inactive”. The Activity in the assay with Blood [9] is 40 mm; in the assay with Blood [18], 70 degree; with Blood [27], 57 degree; in the assay on Blood [28], 59 mm. Moreover, the 2PT in assay [10] came to 3620 µM. In [16], the 2aPTT is 413 µM. For the same molecule, the outcome in the assay filed under Homo sapiens was inactive.
For the molecule `C[C@H]1O[C@@H](OC[C@@H]2O[C@H](Oc3c(-c4ccc(OCCOS(=O)(=O)O)c(OCCOS(=O)(=O)O)c4)oc4cc(OCCOS(=O)(=O)O)cc(O)c4c3=O)[C@@H](OS(=O)(=O)O)[C@H](OS(=O)(=O)O)[C@H]2OS(=O)(=O)O)[C@@H](OS(=O)(=O)O)[C@@H](OS(=O)(=O)O)[C@@H]1OS(=O)(=O)O`, the inhibition in assay [5] worked out at 24.8%; in [11] it was 53.3%; in assay [12], 56%; in assay [14] it was 28.1%; in assay [17] it was 47.6%; in assay [19], 20.3%. The inhibition was 41.9% in assay [21], 25.7% in assay [24], 33.6% in assay [26] and 38.8% in assay [29]. Moreover, the Time in assay [6] is given as >300 s; in the assay with Blood [8], 105 s; in the assay with Blood [13], 122 s; in the assay with Blood [15], 111 s; in the assay on Blood [23] it was 560 s; in assay [25] it was 204 s. In addition, the inhibition result in assay [7] and in assay [20] was “inactive” in each case. Further, the Activity in the assay with Blood [9] was determined as 64 mm; in the assay with Blood [18] it was 69 degree; in assay [30] it was 867 µM; in the assay on Blood [27], 67 degree; in the assay with Blood [28], 61 mm. The 2PT in [10] was found to be 835 µM. The 2aPTT in [16] is 145 µM.

In general, inhibition refers to the drop in the measured response relative to a control, in per cent.
